≈ marks a conversion by molar mass, not a printed value. Calls of active or inactive are those of the source. No cut-off for these calls is given here.
Key:
Type in all cases: functional
[1] = test system: Mycobacterium tuberculosis; assay: Antitubercular activity against Mycobacterium tuberculosis H37Rv by MABA assay
Outline: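 Microplate Alamar Blue assay on the H37Rv strain, with rifampin, isoniazid and streptomycin as positive drug controls; values reported as MIC in μg/mL.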

HUVEC = assay: Cytotoxicity against HUVEC; details: Homo sapiens
Outline: (§1)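 Growth inhibition measured colorimetrically with CellTiter-Blue and MTT read-outs, with imatinib as reference drug; values reported as GI50 in μg/mL.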

K562 = assay: Cytotoxicity against human K562 cells; outline: as §1
HeLa = assay: Cytotoxicity against human HeLa cells; outline: as §1

Compound	MIC [1]	GI50 (HUVEC)	GI50 (K562)	CC50 (HeLa)
CN[C@@H]1[C@H](O[C@H]2[C@H](O[C@H]3[C@H](O)[C@@H](O)[C@H](N=C(N)N)[C@@H](O)[C@@H]3N=C(N)N)O[C@@H](C)[C@]2(O)C=O)O[C@@H](CO)[C@H](O)[C@H]1O [STREPTOMYCIN]	0.83 µg/mL (≈ 1.43 µM)			
NNC(=O)c1ccncc1 [ISONIAZID]	0.63 µg/mL (≈ 4.59 µM)			
CC(=O)O[C@@H]1C(=O)C=COC=C1COC(=O)c1ccccc1	32 µg/mL (≈ 106 µM)	5.4 µg/mL (≈ 17.9 µM)	1.4 µg/mL (≈ 4.63 µM)	
Cc1ccc(NC(=O)c2ccc(CN3CCN(C)CC3)cc2)cc1Nc1nccc(-c2cccnc2)n1 [IMATINIB]		> 10 µg/mL	0.1 µg/mL (≈ 0.203 µM)	> 10 µg/mL
COc1cccc2c1C(=O)c1c(O)c3c(c(O)c1C2=O)C[C@@](O)(C(=O)CO)C[C@@H]3O[C@H]1C[C@H](N)[C@H](O)[C@H](C)O1 [DOXORUBICIN]		0.1 µg/mL (≈ 0.184 µM)	1 µg/mL (≈ 1.84 µM)	2 µg/mL (≈ 3.68 µM)
COc1ccc(C[C@H]2c3cc(O)c(OC)cc3CCN2C)cc1O [(S)-RETICULINE]	32 µg/mL (≈ 97.1 µM)			
COc1ccc2c(c1)C[C@]1(OC)C(=O)/C(=C(O)/C=C/c3ccccc3)C(=O)C[C@@]1(OC)O2	10 µg/mL (≈ 22.9 µM)			
COc1ccc2c(c1)C[C@]1(O)C(=O)/C(=C(O)/C=C/c3ccccc3)C(=O)C[C@@]1(OC)O2 (relative stereo)	inactive			
CO[C@H]1/C=C/O[C@@]2(C)Oc3c(C)c(O)c4c(O)c(c(/C=N/N5CCN(C)CC5)c(O)c4c3C2=O)NC(=O)/C(C)=C\C=C\[C@H](C)[C@H](O)[C@@H](C)[C@@H](O)[C@@H](C)[C@H](OC(C)=O)[C@@H]1C [RIFAMPIN]	0.15 µg/mL (≈ 0.182 µM)			

— ChEMBL document CHEMBL3351242, “Tetrahydroxanthene-1,3(2H)-dione derivatives from Uvaria valderramensis” (2014)
